Laboratory results reported in ChEMBL document CHEMBL1137218, “Long hydrocarbon chain ether diols and ether diacids that favorably alter lipid disorders in vivo” (J Med Chem, 2004).

Tests used:
Rattus norvegicus [1] = experiment: Serum Triglyceride levels in female obese rats two weeks post treatment at 10 mg/kg oral dose; pretreatment value = 943 mg/dL; assay type: functional
Rattus norvegicus [2] = experiment: Blood glucose levels in female obese rats one week post treatment at 10 mg/kg oral dose; pretreatment value = 112 mg/dL; assay type: functional
Rattus norvegicus [3] = experiment: Serum Triglyceride levels in female obese rats one week post treatment at 10 mg/kg oral dose; pretreatment value = 943 mg/dL; assay type: functional
Rattus norvegicus [4] = experiment: Serum HDL cholesterol levels in female obese rats two weeks post treatment at 3 mg/kg oral dose; pretreatment value = 59 mg/dL; assay type: functional
Rattus norvegicus [5] = experiment: Serum HDL cholesterol levels in female obese rats two weeks post treatment at 10 mg/kg oral dose; pretreatment value = 56 mg/dL; assay type: functional
Rattus norvegicus [6] = experiment: Blood glucose levels in female obese rats one week post treatment at 100 mg/kg oral dose; pretreatment value = 105 mg/dL; assay type: functional
Rattus norvegicus [7] = organism: Rattus norvegicus; experiment: In vitro inhibitory concentration against lipid synthesis in primary rat hepatocyte culture; assay type: functional
Method in brief: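 Primary hepatocytes isolated from male Sprague-Dawley rats (Seglen method) and plated on collagen in DMEM with 20% FBS, 100 nM insulin, 25 mM glucose. Medium made serum-free after 4 h, cultured overnight to monolayers. Then 4 h incubation with 0.25 μCi [14C]-acetate/well (1 Ci/mol) and 0–300 μM compound. Lipids extracted into scintillant and counted. IC50 derived from lipid synthesis rates by nonlinear sigmoidal fit.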

Rattus norvegicus [8] = experiment: Serum Non-HDL cholesterol levels in female obese rats two weeks post treatment at 30 mg/kg oral dose; pretreatment value = 31 mg/dL; assay type: functional
Method in brief: (§1)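 Female obese Zucker fatty rats (10–12 weeks, 400–500 g), once-daily oral gavage in 20% EtOH/80% PEG-200 (v/v) for up to 14 days. Serum drawn after a 6 h fast, pre-dose and at days 7 and 14. Non-HDL cholesterol is serum total cholesterol times the percent area of the non-HDL peaks in a Superose 6HR gel-filtration profile with on-line cholesterol detection. n = 4 per dose.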

Rattus norvegicus [9] = experiment: Serum Non-HDL cholesterol levels in female obese rats two weeks post treatment at 100 mg/kg oral dose; pretreatment value = 23 mg/dL; assay type: functional; method in brief: as §1
Rattus norvegicus [10] = experiment: Percent change from pre-treatment triglycerides level at 100 mg/Kg after 1 week; assay type: functional
Method in brief: (§2)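 Female obese Zucker fatty rats Crl:(Zuc)-faBR, 10–12 weeks old (400–500 g), n=3–4, fed chow. Dosed by oral gavage once daily in 20% EtOH/80% PEG-200 for up to 14 days. Serum taken after a 6 h fast before dosing, at day 7 (orbital plexus) and at day 14 (cardiac puncture). TG by enzymatic kit on analyzer. HDL-C and non-HDL-C from Superose 6 gel-filtration profile area × total cholesterol. Results given as % change from pretreatment.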

Rattus norvegicus [11] = experiment: Percent change from pre-treatment triglycerides level at 100 mg/Kg after 2 weeks; assay type: functional; method in brief: as §2
Rattus norvegicus [12] = experiment: Percent change from pre-treatment HDL-Cholesterol level at 100 mg/Kg after 1 week; assay type: functional; method in brief: as §2
Rattus norvegicus [13] = experiment: Percent change from pre-treatment HDL-Cholesterol level at 100 mg/Kg after 2 weeks; assay type: functional; method in brief: as §2
Rattus norvegicus [14] = experiment: Percent change from pre-treatment Non HDL-Cholesterol level at 100 mg/Kg after 1 week; assay type: functional; method in brief: as §2
Rattus norvegicus [15] = experiment: Percent change from pre-treatment Non HDL-Cholesterol level at 100 mg/Kg after 2 weeks; assay type: functional; method in brief: as §2
Rattus norvegicus [16] = experiment: Serum NEFA levels in female obese rats one week post treatment at 10 mg/kg oral dose; pretreatment value = 1.2 mg/dL; assay type: functional
Rattus norvegicus [17] = experiment: Insulin levels in female obese rats two weeks post treatment at 10 mg/kg oral dose; pretreatment value = 8.2 ng/mL; assay type: functional
Rattus norvegicus [18] = experiment: Insulin levels in female obese rats two weeks post treatment at 3 mg/kg oral dose; pretreatment value = 12.9 ng/mL; assay type: functional
Rattus norvegicus [19] = experiment: Serum NEFA levels in female obese rats two weeks post treatment at 30 mg/kg oral dose; pretreatment value = 1.3 mg/dL; assay type: functional
Rattus norvegicus [20] = experiment: Serum HDL cholesterol levels in female obese rats one week post treatment at 10 mg/kg oral dose; pretreatment value = 56 mg/dL; assay type: functional
Rattus norvegicus [21] = experiment: Blood glucose levels in female obese rats two weeks post treatment at 100 mg/kg oral dose; pretreatment value = 105 mg/dL; assay type: functional
Rattus norvegicus [22] = experiment: Serum Non-HDL cholesterol levels in female obese rats one week post treatment at 3 mg/kg oral dose; pretreatment value = 21 mg/dL; assay type: functional; method in brief: as §1
Rattus norvegicus [23] = experiment: Serum Non-HDL cholesterol levels in female obese rats one week post treatment at 30 mg/kg oral dose; pretreatment value = 31 mg/dL; assay type: functional; method in brief: as §1
Rattus norvegicus [24] = experiment: Serum Non-HDL cholesterol levels in female obese rats two weeks post treatment at 3 mg/kg oral dose; pretreatment value = 21 mg/dL; assay type: functional; method in brief: as §1
Rattus norvegicus [25] = experiment: Serum Non-HDL cholesterol levels in female obese rats one week post treatment at 100 mg/kg oral dose; pretreatment value = 23 mg/dL; assay type: functional; method in brief: as §1
Rattus norvegicus [26] = experiment: Blood glucose levels in female obese rats two weeks post treatment at 3 mg/kg oral dose; pretreatment value = 115 mg/dL; assay type: functional
Rattus norvegicus [27] = experiment: Serum Triglyceride levels in female obese rats one week post treatment at 3 mg/kg oral dose; pretreatment value = 1111 mg/dL; assay type: functional
Rattus norvegicus [28] = experiment: Serum HDL cholesterol levels in female obese rats two weeks post treatment at 3 mg/kg oral dose; pretreatment value = 57 mg/dL; assay type: functional
Rattus norvegicus [29] = experiment: Serum Triglyceride levels in female obese rats one week post treatment at 100 mg/kg oral dose; pretreatment value = 1068 mg/dL; assay type: functional
Rattus norvegicus [30] = experiment: Serum Triglyceride levels in female obese rats two weeks post treatment at 10 mg/kg oral dose; pretreatment value = 1185 mg/dL; assay type: functional
Rattus norvegicus [31] = experiment: Serum Triglyceride levels in female obese rats two weeks post treatment at 30 mg/kg oral dose; pretreatment value = 1004 mg/dL; assay type: functional
Rattus norvegicus [32] = experiment: Serum HDL cholesterol levels in female obese rats one week post treatment at 100 mg/kg oral dose; pretreatment value = 58 mg/dL; assay type: functional
Rattus norvegicus [33] = experiment: Serum HDL cholesterol levels in female obese rats two weeks post treatment at 30 mg/kg oral dose; pretreatment value = 49 mg/dL; assay type: functional
Rattus norvegicus [34] = experiment: Blood glucose levels in female obese rats two weeks post treatment at 30 mg/kg oral dose; pretreatment value = 106 mg/dL; assay type: functional
Rattus norvegicus [35] = experiment: Serum NEFA levels in female obese rats one week post treatment at 30 mg/kg oral dose; pretreatment value = 1.2 mg/dL; assay type: functional
Rattus norvegicus [36] = experiment: Insulin levels in female obese rats two weeks post treatment at 10 mg/kg oral dose; pretreatment value = 8.8 ng/mL; assay type: functional
Rattus norvegicus [37] = experiment: Serum NEFA levels in female obese rats two weeks post treatment at 10 mg/kg oral dose; pretreatment value = 1.4 mg/dL; assay type: functional
Rattus norvegicus [38] = experiment: Insulin levels in female obese rats two weeks post treatment at 30 mg/kg oral dose; pretreatment value = 9 ng/mL; assay type: functional
Rattus norvegicus [39] = experiment: Serum Non-HDL cholesterol levels in female obese rats one week post treatment at 10 mg/kg oral dose; pretreatment value = 33 mg/dL
Rattus norvegicus [40] = experiment: Serum Non-HDL cholesterol levels in female obese rats two weeks post treatment at 10 mg/kg oral dose; pretreatment value = 33 mg/dL

Question: For `CC(C)(CO)CCCCOCCCCC(C)(C)CO`, which Activity (Rattus norvegicus [1]) is on record?
Answer: 706 mg/dL

Question: And the Activity (Rattus norvegicus [2])?
Answer: 110 mg/dL

Question: What about the Activity (Rattus norvegicus [3]) of the same molecule?
Answer: 629 mg/dL

Question: And the Activity (Rattus norvegicus [4])?
Answer: 79 mg/dL

Question: And the Activity (Rattus norvegicus [5])?
Answer: 134 mg/dL

Question: What about the Activity (Rattus norvegicus [6]) of the same molecule?
Answer: 107 mg/dL

Question: What about the IC50 (Rattus norvegicus [7]) of the same molecule?
Answer: 11 µM

Question: And the Activity (Rattus norvegicus [8])?
Answer: 33 mg/dL

Question: What about the Activity (Rattus norvegicus [9]) of the same molecule?
Answer: 26 mg/dL

Question: What about the Change (Rattus norvegicus [10]) of the same molecule?
Answer: -77%

Question: What about the Change (Rattus norvegicus [11]) of the same molecule?
Answer: -71%

Question: What about the Change (Rattus norvegicus [12]) of the same molecule?
Answer: 234%

Question: And the Change (Rattus norvegicus [13])?
Answer: 366%

Question: And the Change (Rattus norvegicus [14])?
Answer: -38%

Question: And the Change (Rattus norvegicus [15])?
Answer: 11%

Question: And the Activity (Rattus norvegicus [16])?
Answer: 1.2 mg/dL

Question: And the Activity (Rattus norvegicus [17])?
Answer: 9 ng/mL

Question: What about the Activity (Rattus norvegicus [18]) of the same molecule?
Answer: 9.9 ng/mL

Question: And the Activity (Rattus norvegicus [19])?
Answer: 0.75 mg/dL

Question: What about the Activity (Rattus norvegicus [20]) of the same molecule?
Answer: 100 mg/dL

Question: What about the Activity (Rattus norvegicus [21]) of the same molecule?
Answer: 101 mg/dL

Question: What about the Activity (Rattus norvegicus [22]) of the same molecule?
Answer: 26 mg/dL

Question: And the Activity (Rattus norvegicus [23])?
Answer: 20 mg/dL

Question: And the Activity (Rattus norvegicus [24])?
Answer: 29 mg/dL

Question: And the Activity (Rattus norvegicus [25])?
Answer: 14 mg/dL

Question: Which results are given for `CC(C)(CO)CCCCCOCCCCCC(C)(C)CO`?
Answer: Activity (Rattus norvegicus [26]): 114 mg/dL; Activity (Rattus norvegicus [27]): 1031 mg/dL; Activity (Rattus norvegicus [28]): 56 mg/dL; Activity (Rattus norvegicus [29]): 83 mg/dL; Activity (Rattus norvegicus [30]): 1420 mg/dL; Activity (Rattus norvegicus [31]): 424 mg/dL; Activity (Rattus norvegicus [32]): 115 mg/dL; Activity (Rattus norvegicus [33]): 138 mg/dL; Activity (Rattus norvegicus [6]): 72 mg/dL; Activity (Rattus norvegicus [34]): 141 mg/dL; IC50 (Rattus norvegicus [7]): 4 µM; Activity (Rattus norvegicus [8]): 32 mg/dL; Activity (Rattus norvegicus [9]): 10 mg/dL; Change (Rattus norvegicus [10]): -91%; Change (Rattus norvegicus [11]): -82%; Change (Rattus norvegicus [12]): 99%; Change (Rattus norvegicus [13]): 133%; Change (Rattus norvegicus [14]): -82%; Change (Rattus norvegicus [15]): -68%; Activity (Rattus norvegicus [35]): 0.89 mg/dL; Activity (Rattus norvegicus [36]): 8.7 ng/mL; Activity (Rattus norvegicus [37]): 1.5 mg/dL; Activity (Rattus norvegicus [38]): 10.4 ng/mL; Activity (Rattus norvegicus [21]): 104 mg/dL; Activity (Rattus norvegicus [23]): 15 mg/dL; Activity (Rattus norvegicus [25]): 5 mg/dL; Activity (Rattus norvegicus [39]): 40 mg/dL; Activity (Rattus norvegicus [40]): 53 mg/dL
